# Data taken from the RNAGym collection of RNA variant scans (doi:10.1126/science.aae0568).
# This sample holds only a part of the variants without activity.
# B1: tRNA (parent)
# chain: GUUCCGUUGGCGUAAUGGUAACGCGUCUCCCUCCUAAGGAGAAGACUGCGGGUUCGAGUCCCGUACGGAACG
# Variants of: B1
# Assay: yeast fitness relative to wild type (ratio to wild type); higher = fitter; tRNA-Arg(CCU), competitive growth, 37 C, YPD
# How it was run: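 Changes in genotype frequencies gave Darwinian fitness relative to wild type. Frequencies were read by 100-nucleotide paired-end sequencing of gene amplicons before and after pooled Saccharomyces cerevisiae strains, carrying tRNA-Arg(CCU) gene variants at the native locus, were competed in YPD at 37°C for 24 hours in six replicates. A genotype was kept only with ≥ 100 starting reads, and estimates < 0.5 were set to 0.5.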
row,Variant,yeast fitness
1,C5A C11G U28A A40U C55A,≤ 0.5
2,C4U G17A C33G,≤ 0.5
3,C4U U47A G67A,0.607
4,C5A A20U G23A C66U,≤ 0.5
5,C4U G10C,0.625
6,C5A A21C C30G C34U G38C C49U C55U A70C,≤ 0.5
7,C4U U8A,0.66
8,C4U U8C,0.942
9,C5A C22G A65C,0.582
10,C5A A21G C31G,0.62
11,C4U G44A U47C G56A,≤ 0.5
12,C4U G12A U28A A42C,0.515
13,C5A C11G C61G,0.502
14,C5A A15C C27U C30U U32G U35A A37C U54A,≤ 0.5
15,C4U G48C C66U,0.729
16,C4U G23A U28C G56C,≤ 0.5
17,C4U U8A A20G C24A,≤ 0.5
18,C4U U16A A37U A65U,≤ 0.5
19,C4U G12A A45C C49U,≤ 0.5
20,C4U U28C,1.02
21,C4U U28G,0.772

row,Variant,yeast fitness
1,C5A C11G C24A C55U G63C,≤ 0.5
2,C4U G25A C66U,0.75
3,C4U U7G C11G C46G,≤ 0.5
4,C5A A14G C22G C60U C61U,≤ 0.5
5,C5A C22A A40G C60A,≤ 0.5
6,C4U U26A C46U,0.972
7,C5A A57G C60G,≤ 0.5
8,C5A A45U G48A G56A,0.706
9,C4U G6A G25A U53A C66A,≤ 0.5
10,C4U G23C A40U A42G A45G G51C C61U G63A,≤ 0.5
11,C4U U35A G44C C66U G67U A70G,≤ 0.5
12,C4U G25A A65G,0.718
13,C4U U19A C27G A43U C46A C49U,≤ 0.5
14,C4U G12A C27G C34A C49A G68U,≤ 0.5
15,C4U G6C A21C C30G C46G,0.524
16,C4U G12A A42U,≤ 0.5
17,C4U U16A U26C C27A U47C,≤ 0.5
18,C4U G44A C61G,≤ 0.5
19,C4U U8G U19A A21C A70U,≤ 0.5
20,C5A C22A C27G A43U C60A,≤ 0.5
21,C5A A14G A15G C22G A37U,≤ 0.5

row,Variant,yeast fitness
1,C4U G25C C34U A65U,≤ 0.5
2,C4U G12C C30G A36C,≤ 0.5
3,C4U U7A C22U U54C C66U G68C A69U,≤ 0.5
4,C5A A14C A43C,≤ 0.5
5,C5A A15G C33A C61U G67A,≤ 0.5
6,C4U G25A U54A,≤ 0.5
7,C5A A45C,0.81
8,C4U U7A A36U A70G,≤ 0.5
9,C5A C11G A21U A65C,≤ 0.5
10,C4U G10C A36U,0.659
11,C5A A14G C24A U32C,≤ 0.5
12,C4U G38A,0.919
13,C4U G38C,0.825
14,C5A A20G U32G A43C A45U,≤ 0.5
15,C4U U16C C34A A42U,0.726
16,C4U G9A G39A G44C,≤ 0.5
17,C4U G12A G39C C49A U64G,0.544
18,C5A C11A C30U C31A C61A,≤ 0.5
19,C5A A40U C60U C61G,0.525
20,C4U G38A U47C,0.501
21,C4U U8A U32G U35A C62U,0.707

row,Variant,yeast fitness
1,C5A A14G C31U,0.721
2,C4U U32G A40C,0.57
3,C4U G39A A42G G63A G67A,≤ 0.5
4,C4U U7A A36U A65G,0.535
5,C4U G52C C61A,0.581
6,C4U G44C A57U,0.595
7,C4U G38C C61U,0.54
8,C5A A21G,0.942
9,C5A A15G C61A,≤ 0.5
10,C4U G18A A21C G48C,≤ 0.5
11,C4U G9A C22A U26A G52C G67A,≤ 0.5
12,C4U U13C U26A G63C,≤ 0.5
13,C4U U7C C29G C49A,≤ 0.5
14,C4U U8A A36C C61U,≤ 0.5
15,C5A C11G C62G,≤ 0.5
16,C4U U7A C30G C34G A40C A57U,≤ 0.5
17,C5A C11G G41C,0.561
18,C5A A14C A21U C34U G38C,≤ 0.5
19,C4U U19A A42C,0.825
20,C4U U16A A20U U35C G39C A42C G48A,0.582
